Measured values reported in ChEMBL document CHEMBL4145561, “Tiacumicin Congeners with Improved Antibacterial Activity from a Halogenase-Inactivated Mutant” (2018).
Values after ≈ are worked out from the molar mass of the structure shown.

Legend:
Assay type in all cases: functional
Staphylococcus aureus [1] = test: Antimicrobial activity against Staphylococcus aureus ATCC 29213 by broth microdilution method
Summary of the method: (§1)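 Mueller Hinton broth microdilution; MIC read as the minimal inhibitory concentration. Run against a panel of indicator strains that included MRSA, S. aureus ATCC 29213, B. thuringiensis SCSIO BT01, M. luteus SCSIO ML 01 and E. faecalis ATCC 29212.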

Staphylococcus aureus [2] = test: Antimicrobial activity against methicillin-resistant Staphylococcus aureus isolate shhs-A1 by broth microdilution method
Summary of the method: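 Minimal inhibitory concentration determined by broth microdilution in Mueller Hinton broth against methicillin-resistant S. aureus shhs-A1, one strain of an indicator panel that also included S. aureus ATCC 29213, B. thuringiensis SCSIO BT01, M. luteus SCSIO ML 01 and E. faecalis ATCC 29212.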

Micrococcus luteus = test: Antimicrobial activity against Micrococcus luteus SCSIO ML01 by broth microdilution method; summary of the method: as §1
Bacillus thuringiensis = test: Antimicrobial activity against Bacillus thuringiensis SCSIO BT01 by broth microdilution method; summary of the method: as §1
Enterococcus faecalis = test: Antimicrobial activity against Enterococcus faecalis ATCC 29212 by broth microdilution method; summary of the method: as §1

CC[C@@H]1C/C=C(C)/C=C(\C)[C@H](O[C@@H]2OC(C)(C)[C@@H](O)[C@H](O)[C@@H]2O)[C@@H](CC)/C=C(\C)[C@@H](O)C/C=C/C=C(\CO[C@@H]2O[C@H](CO)[C@@H](O)[C@H](O)[C@@H]2O)C(=O)O1
MIC (Staphylococcus aureus [1]): > 128 µg/mL
MIC (Staphylococcus aureus [2]): > 128 µg/mL
MIC (Micrococcus luteus): > 128 µg/mL
MIC (Bacillus thuringiensis): > 128 µg/mL
MIC (Enterococcus faecalis): > 128 µg/mL

CC[C@H]1/C=C(\C)[C@@H](O)C/C=C/C=C(\CO[C@@H]2O[C@H](C)[C@@H](OC(=O)c3c(C)cc(O)cc3O)[C@H](O)[C@@H]2OC)C(=O)O[C@H]([C@@H](C)O)C/C=C(C)/C=C(\C)[C@@H]1O[C@@H]1OC(C)(C)[C@@H](OC(=O)C(C)C)[C@H](O)[C@@H]1O
MIC (Staphylococcus aureus [1]): 16 µg/mL (≈ 16.4 µM)
MIC (Staphylococcus aureus [2]): 16 µg/mL (≈ 16.4 µM)
MIC (Micrococcus luteus): 16 µg/mL (≈ 16.4 µM)
MIC (Bacillus thuringiensis): 8 µg/mL (≈ 8.2 µM)
MIC (Enterococcus faecalis): 64 µg/mL (≈ 65.6 µM)

CCc1cc(O)cc(O)c1C(=O)O[C@H]1[C@H](O)[C@H](OC)[C@H](OC/C2=C\C=C\C[C@H](O)/C(C)=C/[C@H](CC)[C@@H](O[C@@H]3OC(C)(C)[C@@H](OC(=O)C(C)C)[C@H](O)[C@@H]3O)/C(C)=C/C(C)=C/C[C@@H]([C@@H](C)O)OC2=O)O[C@@H]1C
MIC (Staphylococcus aureus [1]): 2 µg/mL (≈ 2.02 µM)
MIC (Staphylococcus aureus [2]): 2 µg/mL (≈ 2.02 µM)
MIC (Micrococcus luteus): 2 µg/mL (≈ 2.02 µM)
MIC (Bacillus thuringiensis): 1 µg/mL (≈ 1.01 µM)
MIC (Enterococcus faecalis): 16 µg/mL (≈ 16.2 µM)

CC[C@H]1/C=C(\C)[C@@H](O)C/C=C/C=C(\CO[C@@H]2O[C@H](C)[C@@H](O)[C@H](O)[C@@H]2OC)C(=O)O[C@H]([C@@H](C)O)C/C=C(C)/C=C(\C)[C@@H]1O[C@@H]1OC(C)(C)[C@@H](OC(=O)C(C)C)[C@H](O)[C@@H]1O
MIC (Staphylococcus aureus [1]): > 128 µg/mL
MIC (Staphylococcus aureus [2]): > 128 µg/mL
MIC (Micrococcus luteus): > 128 µg/mL
MIC (Bacillus thuringiensis): > 128 µg/mL
MIC (Enterococcus faecalis): > 128 µg/mL

CCc1cc(O)cc(O)c1C(=O)O[C@H]1[C@H](O)[C@H](OC)[C@H](OC/C2=C\C=C\C[C@H](O)/C(C)=C/[C@H](CC)[C@@H](O[C@@H]3OC(C)(C)[C@@H](OC(=O)C(C)C)[C@H](O)[C@@H]3O)/C(C)=C/C(C)=C/C[C@@H](CC)OC2=O)O[C@@H]1C
MIC (Staphylococcus aureus [1]): > 128 µg/mL
MIC (Staphylococcus aureus [2]): > 128 µg/mL
MIC (Micrococcus luteus): > 128 µg/mL
MIC (Bacillus thuringiensis): 4 µg/mL (≈ 4.11 µM)
MIC (Enterococcus faecalis): > 128 µg/mL

CCc1cc(O)cc(O)c1C(=O)O[C@H]1[C@H](O)[C@H](O)[C@H](OC/C2=C\C=C\C[C@H](O)/C(C)=C/[C@H](CC)[C@@H](O[C@@H]3OC(C)(C)[C@@H](OC(=O)C(C)C)[C@H](O)[C@@H]3O)/C(C)=C/C(C)=C/C[C@@H](CC)OC2=O)O[C@@H]1C
MIC (Staphylococcus aureus [1]): > 128 µg/mL
MIC (Staphylococcus aureus [2]): > 128 µg/mL
MIC (Micrococcus luteus): > 128 µg/mL
MIC (Bacillus thuringiensis): 16 µg/mL (≈ 16.7 µM)
MIC (Enterococcus faecalis): > 128 µg/mL

CCCc1cc(O)cc(O)c1C(=O)O[C@H]1[C@H](O)[C@H](OC)[C@H](OC/C2=C\C=C\C[C@H](O)/C(C)=C/[C@H](CC)[C@@H](O[C@@H]3OC(C)(C)[C@@H](OC(=O)C(C)C)[C@H](O)[C@@H]3O)/C(C)=C/C(C)=C/C[C@@H]([C@@H](C)O)OC2=O)O[C@@H]1C
MIC (Staphylococcus aureus [1]): 2 µg/mL (≈ 1.99 µM)
MIC (Staphylococcus aureus [2]): 2 µg/mL (≈ 1.99 µM)
MIC (Micrococcus luteus): 1 µg/mL (≈ 0.997 µM)
MIC (Bacillus thuringiensis): 0.5 µg/mL (≈ 0.498 µM)
MIC (Enterococcus faecalis): 4 µg/mL (≈ 3.99 µM)

CCc1cc(O)cc(O)c1C(=O)O[C@H]1[C@H](O)[C@H](OC)[C@H](OC/C2=C\C=C\C[C@H](O)/C(C)=C/[C@H](CC)[C@@H](O[C@@H]3OC(C)(C)[C@@H](OC(C)=O)[C@H](O)[C@@H]3O)/C(C)=C/C(C)=C/C[C@@H]([C@@H](C)O)OC2=O)O[C@@H]1C
MIC (Staphylococcus aureus [1]): 128 µg/mL (≈ 133 µM)
MIC (Staphylococcus aureus [2]): > 128 µg/mL
MIC (Micrococcus luteus): 64 µg/mL (≈ 66.6 µM)
MIC (Bacillus thuringiensis): 8 µg/mL (≈ 8.32 µM)
MIC (Enterococcus faecalis): > 128 µg/mL

CCc1cc(O)cc(O)c1C(=O)O[C@H]1[C@H](O)[C@H](OC)[C@H](OC/C2=C\C=C\C[C@H](O)/C(C)=C/[C@H](CC)[C@@H](O[C@@H]3OC(C)(C)[C@@H](OC(=O)C(C)C)[C@H](O)[C@@H]3O)/C(C)=C/C(C)=C/C[C@@H](C(C)=O)OC2=O)O[C@@H]1C
MIC (Staphylococcus aureus [1]): > 128 µg/mL
MIC (Staphylococcus aureus [2]): > 128 µg/mL
MIC (Micrococcus luteus): > 128 µg/mL
MIC (Bacillus thuringiensis): 8 µg/mL (≈ 8.1 µM)
MIC (Enterococcus faecalis): > 128 µg/mL

CCc1c(Cl)c(O)c(Cl)c(O)c1C(=O)O[C@H]1[C@H](O)[C@H](OC)[C@H](OC/C2=C\C=C\C[C@H](O)/C(C)=C/[C@H](CC)[C@@H](O[C@@H]3OC(C)(C)[C@@H](OC(=O)C(C)C)[C@H](O)[C@@H]3O)/C(C)=C/C(C)=C/C[C@@H]([C@@H](C)O)OC2=O)O[C@@H]1C [FIDAXOMICIN]
MIC (Staphylococcus aureus [1]): 4 µg/mL (≈ 3.78 µM)
MIC (Staphylococcus aureus [2]): 1 µg/mL (≈ 0.945 µM)
MIC (Micrococcus luteus): 4 µg/mL (≈ 3.78 µM)
MIC (Bacillus thuringiensis): 2 µg/mL (≈ 1.89 µM)
MIC (Enterococcus faecalis): 16 µg/mL (≈ 15.1 µM)

CCC(=O)O[C@H]1[C@H](O)[C@H](O)[C@H](O[C@H]2/C(C)=C/C(C)=C/C[C@@H]([C@@H](C)O)OC(=O)/C(CO[C@@H]3O[C@H](C)[C@@H](OC(=O)c4c(O)cc(O)cc4CC)[C@H](O)[C@@H]3OC)=C/C=C/C[C@H](O)/C(C)=C/[C@@H]2CC)OC1(C)C
MIC (Staphylococcus aureus [1]): 8 µg/mL (≈ 8.2 µM)
MIC (Staphylococcus aureus [2]): 8 µg/mL (≈ 8.2 µM)
MIC (Micrococcus luteus): 16 µg/mL (≈ 16.4 µM)
MIC (Bacillus thuringiensis): 2 µg/mL (≈ 2.05 µM)
MIC (Enterococcus faecalis): 32 µg/mL (≈ 32.8 µM)

CCc1cc(O)cc(O)c1C(=O)O[C@H]1[C@H](O)[C@H](OC)[C@H](OC/C2=C\C=C\C[C@H](O)/C(C)=C/[C@H](CC)[C@@H](O[C@@H]3OC(C)(C)[C@@H](O)[C@H](O)[C@@H]3O)/C(C)=C/C(C)=C/C[C@@H](CC)OC2=O)O[C@@H]1C
MIC (Staphylococcus aureus [1]): > 128 µg/mL
MIC (Staphylococcus aureus [2]): > 128 µg/mL
MIC (Micrococcus luteus): 8 µg/mL (≈ 8.86 µM)
MIC (Bacillus thuringiensis): 16 µg/mL (≈ 17.7 µM)
MIC (Enterococcus faecalis): > 128 µg/mL
